Experimental data: ChEMBL document CHEMBL1125415, “Antihyperglycemic activity of novel substituted 3H-1,2,3,5-oxathiadiazole 2-oxides” (1992)

Tests used:
Mus musculus [1] = assay: Antihyperglycemic activity in mice at a dose of 100 mg/kg; type: functional
Summary of the method: (§1)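 Diabetic db/db mice, after exclusion of the five most extreme baseline glucose values, randomized into groups of equal mean plasma glucose, 4-6 per group. Oral dosing in 2% Tween 80/saline on afternoons of days 1-3 (fed), and day 4 after 3 h fast. Plasma glucose at 2 and 4 h post-dose; mean expressed as % change from day-1 baseline versus vehicle; ANOVA with one-sided Dunnett's test.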

Mus musculus [2] = assay: Antihyperglycemic activity in mice at a dose of 20 mg/kg; type: functional; summary of the method: as §1

| SMILES | Decrease (Mus musculus [1]) [%] | Decrease (Mus musculus [2]) [%] |
| --- | --- | --- |
| O=S1NC(CC2=Cc3ccccc3CC2)=NO1 (stereo not given) | -53 | -23 |
| Cc1ccc2occ(CC3=NOS(=O)N3)c2c1 (stereo not given) | -42 | <-15 |
| O=S1NC(Cc2coc3ccc(Br)cc23)=NO1 (stereo not given) | <15 | <-15 |
| O=S1NC(Cc2coc3c(Cl)cc(Cl)cc23)=NO1 (stereo not given) | -29 | <-15 |
| O=S1NC(Cc2c[nH]c3ccc(Br)cc23)=NO1 (stereo not given) | -30 | -22 |
| O=S1NC(CC2CCc3ccccc3C2)=NO1 (stereo not given) | -22 | <-15 |
| O=S1NC(Cc2cc3cc(Cl)ccc3o2)=NO1 (stereo not given) | -23 | <-15 |
| CC(C)(C)c1ccc(CC2=NOS(=O)N2)cc1 (stereo not given) | <15 | <-15 |
| Cc1ccc(CC2=NOS(=O)N2)cc1C (stereo not given) | <15 | <-15 |
| O=S1NC(Cc2cc3cc(Br)ccc3s2)=NO1 (stereo not given) | -29 | -20 |
| O=S1NC(Cc2coc3ccccc23)=NO1 (stereo not given) | -28 | <-15 |
| O=S1NC(Cc2ccc3ccccc3c2)=NO1 (stereo not given) | -63 | -37 |
| O=S1NC(CC2=C(Cl)c3ccccc3CC2)=NO1 (stereo not given) | – | -27 |
| O=S1NC(Cc2ccc3c(c2)CCCC3)=NO1 (stereo not given) | <15 | <-15 |
| O=S1NC(Cc2ccc(Br)cc2F)=NO1 (stereo not given) | -28 | -17 |
| O=S1NC(Cc2cc3ccccc3s2)=NO1 (stereo not given) | -42 | <-15 |
| O=S1NC(Cc2cc3ccc(F)cc3o2)=NO1 (stereo not given) | -18 | <-15 |

| SMILES | Decrease (Mus musculus [1]) [%] | Decrease (Mus musculus [2]) [%] |
| --- | --- | --- |
| O=S1NC(CC2CCc3ccccc32)=NO1 (stereo not given) | <15 | <-15 |
| O=S1NC(Cc2cc3cc(F)ccc3o2)=NO1 (stereo not given) | -25 | <-15 |
| O=S1NC(Cc2cccc(C(F)(F)F)c2)=NO1 (stereo not given) | -34 | <-15 |
| O=S1NC(Cc2cc3cc(Cl)ccc3s2)=NO1 (stereo not given) | -24 | <-15 |
| O=S1NC(Cc2coc3c(Cl)cccc23)=NO1 (stereo not given) | -54 | -26 |
| O=S1NC(Cc2cc3ccccc3o2)=NO1 (stereo not given) | <15 | <-15 |
| O=S1NC(Cc2ccc(OCCc3ccccc3)cc2)=NO1 (stereo not given) | -56 | <-15 |
| O=S1NC(Cc2coc3ccc(Cl)cc23)=NO1 (stereo not given) | – | <-15 |
| O=S1NC(Cc2cc3cc(F)ccc3s2)=NO1 (stereo not given) | <15 | <-15 |
| O=S1NC(Cc2ccc3c(c2)CCC3)=NO1 (stereo not given) | <15 | <-15 |
| O=S1NC(Cc2ccc(OCc3ccccc3)cc2)=NO1 (stereo not given) | <-15 | – |
| O=S1NC(Cc2ccc(-c3ccccc3)cc2)=NO1 (stereo not given) | <15 | <-15 |
| O=S1NC(Cc2csc3ccccc23)=NO1 (stereo not given) | -30 | <-15 |
| O=S1NC(Cc2coc3cc(Cl)ccc23)=NO1 (stereo not given) | -22 | <-15 |
| O=S1NC(Cc2cccc(Cl)c2)=NO1 (stereo not given) | -40 | <-15 |
| O=S1NC(Cc2c[nH]c3ccccc23)=NO1 (stereo not given) | -22 | <-15 |
| CC1(COc2ccc(CC3SC(=O)NC3=O)cc2)CCCCC1 (stereo not given) [CIGLITAZONE] | -29 | <-15 |
